Results taken from ChEMBL document CHEMBL3861952, “Donepezil-like multifunctional agents: Design, synthesis, molecular modeling and biological evaluation” (Eur J Med Chem, 2016).

Experiments:
Cholinesterase [1] = target: T1, Cholinesterase (Homo sapiens, UniProt P06276); assay: Inhibition of human recombinant BuChE expressed in HEK293 cells using S-butyrylthiocholine iodide as substrate preincubated for 30 mins followed by substrate addition measured after 30 mins by Ellman's method
How it was run: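 Ellman assay in 0.1 M phosphate buffer pH 8.0 with 0.05 U/mL BuChE and 0.35 mM DTNB. Serial inhibitor dilutions pre-incubated 30 min at 37 °C, then 0.5 mM S-butyrylthiocholine iodide (final) added. Reaction followed at least 30 min at 405 nm. IC50 from dose-response curves; mean ± S.E.M., at least three experiments in triplicate.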

[2] = target: T2, Amine oxidase [flavin-containing] A (Homo sapiens, UniProt P21397); assay: Inhibition of human recombinant MAOA using p-tyramine as substrate preincubated for 30 mins followed by substrate addition measured for 1 hr by horse-radish peroxidase/amplex red-based fluorometric method
T2 sequence (P21397 whole entry): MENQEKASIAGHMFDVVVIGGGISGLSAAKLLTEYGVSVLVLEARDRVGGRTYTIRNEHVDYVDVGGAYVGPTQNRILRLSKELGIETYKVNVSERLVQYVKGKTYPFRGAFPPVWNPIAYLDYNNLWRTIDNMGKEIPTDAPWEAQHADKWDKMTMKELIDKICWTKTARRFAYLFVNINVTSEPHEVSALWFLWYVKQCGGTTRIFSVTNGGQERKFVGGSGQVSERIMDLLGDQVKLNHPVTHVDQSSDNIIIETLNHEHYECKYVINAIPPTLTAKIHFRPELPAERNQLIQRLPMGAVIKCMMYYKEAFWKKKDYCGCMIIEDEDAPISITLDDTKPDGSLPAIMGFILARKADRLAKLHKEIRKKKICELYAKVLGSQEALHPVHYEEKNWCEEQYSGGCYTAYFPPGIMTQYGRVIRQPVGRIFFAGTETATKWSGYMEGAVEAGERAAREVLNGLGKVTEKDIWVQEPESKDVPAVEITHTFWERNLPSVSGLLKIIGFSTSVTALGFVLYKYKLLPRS

[3] = target: T3, Amine oxidase [flavin-containing] B (Homo sapiens, UniProt P27338); assay: Inhibition of human recombinant MAOB using p-tyramine as substrate preincubated for 30 mins followed by substrate addition measured for 1 hr by horse-radish peroxidase/amplex red-based fluorometric method
T3 sequence (P27338 whole entry): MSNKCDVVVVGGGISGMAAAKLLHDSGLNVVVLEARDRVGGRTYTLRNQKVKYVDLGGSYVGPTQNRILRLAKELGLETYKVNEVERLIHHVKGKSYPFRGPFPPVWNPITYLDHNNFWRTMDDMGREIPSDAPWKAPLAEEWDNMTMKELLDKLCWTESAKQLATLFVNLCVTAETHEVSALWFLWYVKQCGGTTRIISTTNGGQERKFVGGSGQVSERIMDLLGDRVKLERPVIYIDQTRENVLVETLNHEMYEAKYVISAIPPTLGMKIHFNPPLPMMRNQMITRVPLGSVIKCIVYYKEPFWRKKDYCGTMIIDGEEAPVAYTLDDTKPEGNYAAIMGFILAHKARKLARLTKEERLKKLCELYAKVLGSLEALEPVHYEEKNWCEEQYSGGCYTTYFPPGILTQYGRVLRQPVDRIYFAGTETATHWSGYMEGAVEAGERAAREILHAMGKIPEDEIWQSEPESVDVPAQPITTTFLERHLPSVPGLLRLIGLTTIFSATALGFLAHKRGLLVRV

Acetylcholinesterase [4] = target: T4, Acetylcholinesterase (Homo sapiens, UniProt P22303); assay: Inhibition of human recombinant AChE expressed in HEK293 cells using acetylthiocholine iodide as substrate preincubated for 30 mins followed by substrate addition measured after 30 mins by Ellman's method
[5] = target: T2, Amine oxidase [flavin-containing] A; assay: Inhibition of human recombinant MAOA using p-tyramine as substrate measured for 1 hr by horse-radish peroxidase/amplex red-based fluorometric method
How it was run: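 Human recombinant MAO-A (360 mU/mL) pre-incubated 30 min at 37 °C with serial inhibitor dilutions. Reaction started with 1 mM p-tyramine, 40 U/mL HRP and 25 μM Amplex UltraRed (final) in 0.25 mM sodium phosphate pH 7.4. Resorufin fluorescence (ex 530/em 590) read continuously ≥1 h. Water controls, no-substrate blanks. IC50 from dose-response curves; mean ± S.E.M., ≥3 experiments in triplicate.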

[6] = target: T2, Amine oxidase [flavin-containing] A; assay: Inhibition of human recombinant MAOA using p-tyramine as substrate preincubated for 15 mins followed by substrate addition measured for 1 hr by horse-radish peroxidase/amplex red-based fluorometric method
How it was run: (§1)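 Time-dependent series: hrMAO-A pre-incubated with increasing inhibitor concentrations for varied times (0–240 min) before addition of p-tyramine. Fluorometric HRP/Amplex UltraRed read-out as in the standard assay (1 mM p-tyramine, pH 7.4 phosphate, ex 530/em 590). IC50 derived from a dose-response curve at each pre-incubation time.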

[7] = target: T2, Amine oxidase [flavin-containing] A; assay: Inhibition of human recombinant MAOA using p-tyramine as substrate preincubated for 60 mins followed by substrate addition measured for 1 hr by horse-radish peroxidase/amplex red-based fluorometric method; how it was run: as §1
[8] = target: T2, Amine oxidase [flavin-containing] A; assay: Inhibition of human recombinant MAOA using p-tyramine as substrate preincubated for 120 mins followed by substrate addition measured for 1 hr by horse-radish peroxidase/amplex red-based fluorometric method; how it was run: as §1
[9] = target: T2, Amine oxidase [flavin-containing] A; assay: Inhibition of human recombinant MAOA using p-tyramine as substrate preincubated for 180 mins followed by substrate addition measured for 1 hr by horse-radish peroxidase/amplex red-based fluorometric method; how it was run: as §1
[10] = target: T2, Amine oxidase [flavin-containing] A; assay: Inhibition of human recombinant MAOA using p-tyramine as substrate preincubated for 240 mins followed by substrate addition measured for 1 hr by horse-radish peroxidase/amplex red-based fluorometric method; how it was run: as §1
[11] = Metal chelating activity of the compound assessed as compound-Zn2+ complex formation at 10 uM after 15 hrs by UV-Vis spectrophotometric method; assay type: physicochemical
How it was run: (§2)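 Run in distilled water at room temperature: UV-Vis spectra (220–300 nm, 1 cm quartz) of 10 μM compound with CuSO4 or ZnSO4 at 1–5 μM. Complexation followed at 262 nm. Stoichiometry by Job's method: 21 mixtures, total concentration 10 μM, proportions varied 0–100%.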

[12] = Metal chelating activity of the compound assessed as compound-Cu2+ complex formation at 10 uM after 5 mins by UV-Vis spectrophotometric method; assay type: physicochemical; how it was run: as §2
Acetylcholinesterase [13] = target: T4, Acetylcholinesterase; assay: Mixed-type inhibition of human recombinant AChE expressed in HEK293 cells using acetylthiocholine iodide as substrate preincubated for 30 mins followed by substrate addition measured after 30 mins by Lineweaver-Burk plot analysis
Cholinesterase [14] = target: T1, Cholinesterase; assay: Mixed-type inhibition of human recombinant BuChE expressed in HEK293 cells using S-butyrylthiocholine iodide as substrate preincubated for 30 mins followed by substrate addition measured after 30 mins by Lineweaver-Burk plot analysis

T4 sequence (P22303 whole entry): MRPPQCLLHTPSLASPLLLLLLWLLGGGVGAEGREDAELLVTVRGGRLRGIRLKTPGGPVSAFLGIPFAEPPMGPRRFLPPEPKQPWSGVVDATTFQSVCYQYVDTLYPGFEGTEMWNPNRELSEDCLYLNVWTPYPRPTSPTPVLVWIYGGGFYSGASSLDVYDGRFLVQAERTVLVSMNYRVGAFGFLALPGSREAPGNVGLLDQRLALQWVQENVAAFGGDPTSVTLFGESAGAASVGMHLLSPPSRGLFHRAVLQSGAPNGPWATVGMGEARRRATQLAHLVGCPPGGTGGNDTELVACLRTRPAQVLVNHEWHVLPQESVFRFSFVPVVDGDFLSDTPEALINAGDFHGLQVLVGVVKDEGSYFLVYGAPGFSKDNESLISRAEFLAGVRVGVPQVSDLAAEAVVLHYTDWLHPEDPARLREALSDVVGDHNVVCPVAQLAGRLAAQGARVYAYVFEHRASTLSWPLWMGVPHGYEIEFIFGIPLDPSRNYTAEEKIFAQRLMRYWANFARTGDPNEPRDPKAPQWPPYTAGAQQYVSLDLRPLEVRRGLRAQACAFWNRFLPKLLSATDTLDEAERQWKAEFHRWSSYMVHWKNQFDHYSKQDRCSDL
T1 sequence (P06276 whole entry): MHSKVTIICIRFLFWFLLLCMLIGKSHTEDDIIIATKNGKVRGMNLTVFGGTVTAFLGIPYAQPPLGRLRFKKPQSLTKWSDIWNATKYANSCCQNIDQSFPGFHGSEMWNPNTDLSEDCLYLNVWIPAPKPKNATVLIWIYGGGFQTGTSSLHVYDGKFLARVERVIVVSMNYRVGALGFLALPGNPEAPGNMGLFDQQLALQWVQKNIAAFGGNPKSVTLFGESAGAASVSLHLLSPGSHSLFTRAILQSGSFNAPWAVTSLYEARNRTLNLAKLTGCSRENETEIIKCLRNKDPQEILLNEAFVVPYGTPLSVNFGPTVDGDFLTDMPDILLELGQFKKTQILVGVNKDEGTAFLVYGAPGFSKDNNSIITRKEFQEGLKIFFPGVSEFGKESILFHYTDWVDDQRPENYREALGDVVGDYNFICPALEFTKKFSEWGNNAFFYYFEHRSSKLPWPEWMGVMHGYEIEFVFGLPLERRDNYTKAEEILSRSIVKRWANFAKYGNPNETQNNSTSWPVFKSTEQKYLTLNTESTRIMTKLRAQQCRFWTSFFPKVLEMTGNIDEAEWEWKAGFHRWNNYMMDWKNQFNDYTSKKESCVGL

With `C#CCN(Cc1ccc(O)c2ncccc12)C(C#N)CCC1CCN(Cc2ccccc2)CC1` (centres undefined) the IC50 (Cholinesterase [1]) was 2.1 µM, the IC50 [2] was 6.7 µM and the IC50 [3] was 11.8 µM. The IC50 (Acetylcholinesterase [4]) was 0.35 µM.

With `C#CCN(CCC1CCN(Cc2ccccc2)CC1)Cc1ccc2cccc(O)c2n1` the IC50 (Cholinesterase [1]) was 0.079 µM, the IC50 [2] was 35.6 µM and the IC50 [3] was > 100 µM. It also gave an IC50 (Acetylcholinesterase [4]) of 4.1 µM.

For `C#CCN(Cc1ccc2cccc(O)c2n1)C(C#N)C1CCN(Cc2ccccc2)CC1` (centres undefined), the IC50 (Cholinesterase [1]) was 0.03 µM, the IC50 [2] was 10.2 µM and the IC50 [3] was > 100 µM. For the same compound, the IC50 (Acetylcholinesterase [4]) was 64.2 µM.

Compound `C#CCN(Cc1ccc2cccc(O)c2n1)C(C#N)CCC1CCN(Cc2ccccc2)CC1` (centres undefined) has an IC50 (Cholinesterase [1]) of 0.039 µM, a Ki (Cholinesterase [1]) of 0.052 µM and an IC50 [2] of 6.2 to 10.1 µM. For the same compound, the IC50 [3] was > 100 µM, the IC50 (Acetylcholinesterase [4]) was 0.029 µM and the Ki (Acetylcholinesterase [4]) was 0.015 µM. The IC50 [5] was 187 µM, the IC50 [6] was 20.8 µM and the IC50 [7] was 3.8 µM. It also gave an IC50 [8] of 1.9 µM, an IC50 [9] of 1.6 µM and an IC50 [10] of 1.1 µM. The Activity [11] was “Active”, the Activity [12] was “Active” and the Ki (Acetylcholinesterase [13]) was 0.0149 µM. The Ki (Cholinesterase [14]) was 0.0525 µM.

In the case of `C#CCN(Cc1ccc2cccc(O)c2n1)CC1CCN(Cc2ccccc2)CC1`, the IC50 (Cholinesterase [1]) is reported as 0.064 µM, the IC50 [2] is reported as 46.5 µM and the IC50 [3] is reported as > 100 µM. For the same compound, the IC50 (Acetylcholinesterase [4]) was 9.7 µM.

With `C#CCN(CCCC1CCN(Cc2ccccc2)CC1)Cc1ccc2cccc(O)c2n1` the IC50 (Cholinesterase [1]) was 0.023 µM, the IC50 [2] was 37 µM and the IC50 [3] was > 100 µM. The IC50 (Acetylcholinesterase [4]) was 1.5 µM.

With `C#CCN(Cc1ccc2cccc(O)c2n1)C(C#N)CC1CCN(Cc2ccccc2)CC1` (centres undefined) the IC50 (Cholinesterase [1]) was 0.002 µM, the IC50 [2] was 12.2 µM and the IC50 [3] was > 100 µM. For the same compound, the IC50 (Acetylcholinesterase [4]) was 3.3 µM.

For `C#CCN(C)CCCOc1ccc(Cl)cc1Cl` [CLORGILINE], the IC50 (Cholinesterase [1]) was > 500 µM and the IC50 (Acetylcholinesterase [4]) was > 500 µM.

With `C#CCN(C)[C@H](C)Cc1ccccc1` [SELEGILINE] the IC50 (Cholinesterase [1]) was > 500 µM and the IC50 (Acetylcholinesterase [4]) was > 500 µM.
